pIC50: −log10 of the molar value.

Series [1] has as its system MCF7. Put plainly: Antiproliferative activity against human MCF7 cells assessed as inhibition of cell growth incubated for 72 hrs by Hoechst 33342/propidium iodide staining based fluorescence analysis. To be noted: MCF7, 72 h. Format: functional.
In series [2] the test system is SK-BR-3. Put plainly: Antiproliferative activity against human SK-BR-3 cells assessed as inhibition of cell growth incubated for 72 hrs by Hoechst 33342/propidium iodide staining based fluorescence analysis. Format: functional. To be noted: SK-BR-3, 72 h.
Series [3] deals with MDA-MB-231. The series can be described thus: Antiproliferative activity against human MDA-MB-231 cells assessed as inhibition of cell growth incubated for 72 hrs by Hoechst 33342/propidium iodide staining based fluorescence analysis. Format: functional. To be noted: MDA-MB-231, 72 h.
Series [4] in a line: Cytotoxicity against human MCF-10A cells assessed as inhibition of cell growth incubated for 72 hrs by Hoechst 33342/propidium iodide staining based fluorescence analysis. The format is toxicity. To be noted: human, MCF-10A cells.
The nature of series [5]: Antiproliferative activity against human BNC3 cells assessed as inhibition of cell growth incubated for 72 hrs by CCK-8 assay. To be noted: BNC3, 72 h. The format is functional, cell-based. The essentials: (§1)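 Primary patient-derived glioblastoma lines were grown in RPMI 1640 with 10% FBS. Cells were seeded at 3,000 per well and dosed 24 h later at 10, 50, 100, 200 and 300 μM for 24 or 72 h, with BiCNU as control. CCK-8 was added and OD450 read after 2 h at 37 °C. Data are % cell survival, from 3 independent replicates.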

Series [6] in a line: Antiproliferative activity against human BNC6 cells assessed as inhibition of cell growth incubated for 72 hrs by CCK-8 assay. The format is functional, cell-based. To be noted: BNC6, 72 h. Summed up:
as §1

Series [7] can be described thus: Antiproliferative activity against human WSU-HN30 cells assessed as inhibition of cell growth incubated for 72 hrs by CCK-8 assay. Format: functional, cell-based. To be noted: WSU-HN30, 72 h. The essentials: (§2)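 Radiotherapy-resistant HNSCC lines were used: HN30 from pharynx SCC and HN31 from a lymph-node metastasis of the same patient. Cells in RPMI 1640 with 10% FBS were seeded at 3,000 per well and treated 24 h later with 10–300 μM (5 levels) for 24 or 72 h, with cisplatin as control. CCK-8 was read at OD450 after 2 h. Data are % survival, n = 3 independent experiments.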

For series [8], the system named is WSU-HN31. Put plainly: Antiproliferative activity against human WSU-HN31 cells assessed as suppression of cell growth incubated for 24 to 72 hrs by CCK-8 assay. To be noted: dose 10-300 µM, time 24-72 hrs. The format is functional, cell-based. Summed up:
as §2

The test system of series [9] is BNC6. The series can be described thus: Antiproliferative activity against human BNC6 cells assessed as suppression of cell growth incubated for 24 to 72 hrs by CCK-8 assay. Format: functional, cell-based. To be noted: dose 10-300 µM, time 24-72 hrs. Summed up: as §1
The test system of series [10] is BNC3. The series can be described thus: Antiproliferative activity against human BNC3 cells assessed as suppression of cell growth incubated for 24 to 72 hrs by CCK-8 assay. Format: functional, cell-based. To be noted: dose 10-300 µM, time 24-72 hrs. Summed up: as §1
The subject of series [11] is WSU-HN30. Put plainly: Antiproliferative activity against human WSU-HN30 cells assessed as suppression of cell growth incubated for 24 to 72 hrs by CCK-8 assay. Format: functional, cell-based. To be noted: dose 10-300 µM, time 24-72 hrs. The essentials:
as §2

Series [12] in a line: Cytotoxicity against human MCF-10A cells assessed as inhibition of cell growth incubated for 24 hrs by Hoechst 33342/propidium iodide staining based fluorescence analysis. Format: toxicity. To be noted: human, MCF-10A cells.
The nature of series [13]: Antiproliferative activity against human WSU-HN31 cells assessed as inhibition of cell growth incubated for 72 hrs by CCK-8 assay. The format is functional, cell-based. To be noted: WSU-HN31, 72 h. Summed up: as §2

Turning to `C=C(C[C@H](NC(=O)OC(C)(C)C)C(=O)OC(C)(C)C)C(=O)N1CCCCC1`, the pIC50 in series [1], in series [2] and in series [3] was above 3.00 each time. For the same molecule, the IC50 at 72 h in series [4] is above 1 mM.
Take `O=NN(CCCl)C(=O)NCCCl` [CARMUSTINE]: the pIC50 in series [5] and in series [6] was 3.80 in each case.
Regarding `C=C(C[C@H](N)C(=O)O)C(=O)NC1CC1`, the pIC50 in series [7] is 3.98; in [5], 3.77; in [6], 3.73; in [13], 3.71. Also, the Activity entry in series [8], in series [9], in [10] and in series [11] was “Dose-Dependent Effect” in each case. For the same molecule, the IC50 at 72 h in series [4] is above 1 mM. Also, in series [12], the IC50 at 24 h was above 1 mM.
Consider `C=C(C[C@H](NC(=O)OC(C)(C)C)C(=O)OCC)C(=O)NC1CC1`, for which the negative logarithm of the IC50 (pIC50) in [1], in series [2] and in series [3] was below 3.00 each time. For the same molecule, in [4], the IC50 at 72 h is above 1 mM.
`C=C(C[C@H](NC(=O)OC(C)(C)C)C(=O)OCC)C(=O)N1CCCCC1`: the pIC50 in [1], in [2] and in series [3] was below 3.00 each time. Besides, the IC50 at 72 h in [4] was above 1 mM.
As to `C=C(C[C@H](NC(=O)OC(C)(C)C)C(=O)OC(C)(C)C)C(=O)NCc1ccccc1`, the figures for the pIC50 in series [1], in [2] and in [3] were below 3.00, above 3.00 and above 3.00, respectively. Also, in series [4], the IC50 at 72 h is above 1 mM.
As to `C=C(C[C@H](NC(=O)OC(C)(C)C)C(=O)OCC)C(=O)NCc1ccccc1`, the results for the pIC50 in series [1], in series [2] and in [3] were below 3.00, above 3.00 and below 3.00, respectively. In series [4], the IC50 at 72 h was above 1 mM.
For the molecule `C=C1C[C@@H](C(=O)OC(C)(C)C)NC1=O`, the pIC50 in series [1] was below 3.00; in series [2], below 3.00; in series [3] it was above 3.00. In addition, the IC50 at 72 h in [4] is above 1 mM.
For `C=C(C[C@H](NC(=O)OC(C)(C)C)C(=O)OCC)C(=O)Nc1ccc(Cl)cc1`, the pIC50 was below 3.00 in series [1], above 3.00 in series [2] and below 3.00 in series [3]. The IC50 at 72 h in [4] is above 1 mM.
Take `C=C(C[C@H](NC(=O)OC(C)(C)C)C(=O)OC(C)(C)C)C(=O)Nc1ccc(Cl)cc1`: the negative-log IC50 (pIC50) in series [1], in [2] and in series [3] was below 3.00 in each case. The IC50 at 72 h in series [4] is above 1 mM.
On to `C=C(C[C@H](NC(=O)OC(C)(C)C)C(=O)OC(C)(C)C)C(N)=O`, for which the pIC50 in [1] was above 3.00; in series [2], above 3.00; in [3], below 3.00. Further, the IC50 at 72 h in series [4] was above 1 mM.
On to `C=C(C[C@H](NC(=O)OC(C)(C)C)C(=O)OCC)C(=O)NCc1ccc([N+](=O)[O-])cc1`, for which the values for the negative-log IC50 (pIC50) in series [1], in [2] and in series [3] were below 3.00, above 3.00 and below 3.00, respectively. Further, the IC50 at 72 h in series [4] was above 1 mM.
In the case of `C=C1C[C@@H](C(=O)O)NC1=O`, the pIC50 in series [1], in series [2] and in [3] was below 3.00 throughout. In [4], the IC50 at 72 h is above 1 mM.
Regarding `C=C1C[C@@H](C(=O)OCC)NC1=O`, the negative-log IC50 (pIC50) in series [1], in [2] and in series [3] was below 3.00 in each case. The half-inhibitory concentration (IC50) at 72 h in series [4] is above 1 mM.
Take `C=C(C[C@H](N)C(=O)O)C(=O)Nc1ccc(Cl)cc1`: the IC50 at 72 h in series [4] was above 1 mM. Moreover, the IC50 at 24 h in [12] was above 1 mM.
For the molecule `C=C(C[C@H](N)C(=O)O)C(=O)N1CCCCC1`, the pIC50 is 4.01 in series [7], 3.80 in series [5], 3.70 in series [6] and 3.68 in series [13]. Further, the Activity result in series [8], in [9], in series [10] and in series [11] was “Dose-Dependent Effect” in each case. Moreover, the concentration for half-maximal inhibition (IC50) at 72 h in series [4] was above 1 mM. Moreover, the IC50 at 24 h in series [12] was above 1 mM.
Regarding `C=C(C[C@H](N)C(=O)O)C(N)=O`, the IC50 at 72 h in series [4] was above 1 mM. Besides, the IC50 at 24 h in series [12] is above 1 mM.
On to `C=C(C[C@H](NC(=O)OC(C)(C)C)C(=O)OC(C)(C)C)C(=O)NCc1ccc([N+](=O)[O-])cc1`, for which the negative logarithm of the IC50 (pIC50) was below 3.00 in series [1], above 3.00 in [2] and above 3.00 in [3]. Besides, the half-inhibitory concentration (IC50) at 72 h in [4] is above 1 mM.
As to `C=C(C[C@H](NC(=O)OC(C)(C)C)C(=O)OCC)C(=O)Nc1ccccc1`, the pIC50 in series [1], in series [2] and in series [3] was below 3.00 throughout. For the same molecule, the IC50 at 72 h in series [4] was above 1 mM.
As for `C=C(C[C@H](N)C(=O)O)C(=O)NCc1ccc([N+](=O)[O-])cc1`, the pIC50 in series [7] was 4.04; in [5], 3.81; in series [6], 3.75; in [13], 3.71. For the same molecule, the Activity entry in series [8], in [9], in series [10] and in [11] was “Dose-Dependent Effect” each time. In [4], the IC50 at 72 h is above 1 mM. Also, in series [12], the IC50 at 24 h was above 1 mM.
`C=C1C[C@@H](C(=O)OCC)N(C(=O)OC(C)(C)C)C1=O`: the pIC50 in series [1], in series [2] and in [3] was below 3.00 each time. Further, the concentration for half-maximal inhibition (IC50) at 72 h in series [4] is above 1 mM.
As to `C=C(C[C@H](NC(=O)OC(C)(C)C)C(=O)OCC)C(=O)NCc1ccc(F)cc1`, the pIC50 in series [1] is below 3.00; in series [2], above 3.00; in series [3], below 3.00. For the same molecule, in [4], the IC50 at 72 h was above 1 mM.
On to `C=C(C[C@H](NC(=O)OC(C)(C)C)C(=O)OC(C)(C)C)C(=O)NC1CC1`, for which the pIC50 in [1], in [2] and in series [3] was above 3.00 throughout. The IC50 at 72 h in series [4] is above 1 mM.
With `C=C1C[C@@H](C(=O)OC(C)(C)C)N(C(=O)OC(C)(C)C)C1=O`, the negative logarithm of the IC50 (pIC50) in [1] was below 3.00; in series [2], below 3.00; in series [3], above 3.00. In addition, in [4], the IC50 at 72 h was above 1 mM.
As to `C=C(C[C@H](NC(=O)OC(C)(C)C)C(=O)OC(C)(C)C)C(=O)Nc1ccccc1`, the pIC50 in series [1] is below 3.00; in series [2] it was above 3.00; in series [3] it was above 3.00. The IC50 at 72 h in [4] is above 1 mM.
For `C=C(C[C@H](NC(=O)OC(C)(C)C)C(=O)OCC)C(N)=O`, the pIC50 in series [1] was below 3.00; in series [2] it was above 3.00; in [3], above 3.00. In series [4], the IC50 at 72 h was above 1 mM.
As to `C=C(C[C@H](NC(=O)OC(C)(C)C)C(=O)OC(C)(C)C)C(=O)NCc1ccc(F)cc1`, the pIC50 in series [1] was below 3.00; in series [2], above 3.00; in series [3], above 3.00. Also, in series [4], the IC50 at 72 h was above 1 mM.
With `C=C(C[C@H](NC(=O)OC(C)(C)C)C(=O)OCC)C(=O)Nc1ccc(F)cc1`, the negative-log IC50 (pIC50) was below 3.00 in series [1], above 3.00 in [2] and below 3.00 in series [3]. In addition, in series [4], the 50% inhibitory concentration (IC50) at 72 h was above 1 mM.

The record behind these values is ChEMBL document CHEMBL5236662, “Synthesis and biological evaluation of tert-butyl ester and ethyl ester prodrugs of L-γ-methyleneglutamic acid amides for cancer” (Bioorg Med Chem, 2023).
